Experimental data published in ChEMBL document CHEMBL1208679, “Synthesis and evaluation of a new series of Neuropeptide S receptor antagonists” (Bioorg Med Chem Lett, 2010).
Calls of active or inactive are those of the source. The calls are words filed in the database; no cut-off is given here.

Experiments:
Neuropeptide S receptor [1] = molecular target: T1, Neuropeptide S receptor (Homo sapiens, UniProt Q6W5P4); test: Antagonist activity at human recombinant NPS receptor expressed in CHOK1 cells assessed as inhibition of NPS-induced calcium mobilization by FLIPR assay; type: functional, cell-based, CHO-K1
T1 sequence (Q6W5P4 whole entry): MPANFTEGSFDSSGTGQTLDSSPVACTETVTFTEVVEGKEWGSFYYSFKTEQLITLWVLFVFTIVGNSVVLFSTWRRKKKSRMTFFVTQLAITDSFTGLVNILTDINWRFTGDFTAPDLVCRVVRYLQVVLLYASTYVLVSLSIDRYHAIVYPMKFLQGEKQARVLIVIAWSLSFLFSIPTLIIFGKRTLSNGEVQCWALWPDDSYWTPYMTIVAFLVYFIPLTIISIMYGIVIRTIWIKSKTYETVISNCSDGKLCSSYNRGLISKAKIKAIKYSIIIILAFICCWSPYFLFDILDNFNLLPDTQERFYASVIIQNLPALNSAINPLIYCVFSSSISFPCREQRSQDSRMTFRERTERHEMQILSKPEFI
In short: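 Dual-sequence FLIPR Ca2+ mobilization in CHOK1 cells expressing recombinant NPSR, plated 24 h before the run. Fluo4AM dye loaded 1 h at 37 °C, 5% CO2. Cells incubated with titrated compound for 4 min, then an EC80 of human NPS added and read for another 4 min. Inhibition calculated against NPS-stimulated control wells. IC50 from 4-parameter logistic fits, averaged over at least two experiments.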

[2] = molecular target: T2, MDR1 (ABCB1, P-glycoprotein) (Homo sapiens, UniProt P08183); test: (§1) Permeability of the compound assessed as MDR1-passive permeability by cell based assay; details: not told; read-out: permeability
T2 sequence (P08183 whole entry): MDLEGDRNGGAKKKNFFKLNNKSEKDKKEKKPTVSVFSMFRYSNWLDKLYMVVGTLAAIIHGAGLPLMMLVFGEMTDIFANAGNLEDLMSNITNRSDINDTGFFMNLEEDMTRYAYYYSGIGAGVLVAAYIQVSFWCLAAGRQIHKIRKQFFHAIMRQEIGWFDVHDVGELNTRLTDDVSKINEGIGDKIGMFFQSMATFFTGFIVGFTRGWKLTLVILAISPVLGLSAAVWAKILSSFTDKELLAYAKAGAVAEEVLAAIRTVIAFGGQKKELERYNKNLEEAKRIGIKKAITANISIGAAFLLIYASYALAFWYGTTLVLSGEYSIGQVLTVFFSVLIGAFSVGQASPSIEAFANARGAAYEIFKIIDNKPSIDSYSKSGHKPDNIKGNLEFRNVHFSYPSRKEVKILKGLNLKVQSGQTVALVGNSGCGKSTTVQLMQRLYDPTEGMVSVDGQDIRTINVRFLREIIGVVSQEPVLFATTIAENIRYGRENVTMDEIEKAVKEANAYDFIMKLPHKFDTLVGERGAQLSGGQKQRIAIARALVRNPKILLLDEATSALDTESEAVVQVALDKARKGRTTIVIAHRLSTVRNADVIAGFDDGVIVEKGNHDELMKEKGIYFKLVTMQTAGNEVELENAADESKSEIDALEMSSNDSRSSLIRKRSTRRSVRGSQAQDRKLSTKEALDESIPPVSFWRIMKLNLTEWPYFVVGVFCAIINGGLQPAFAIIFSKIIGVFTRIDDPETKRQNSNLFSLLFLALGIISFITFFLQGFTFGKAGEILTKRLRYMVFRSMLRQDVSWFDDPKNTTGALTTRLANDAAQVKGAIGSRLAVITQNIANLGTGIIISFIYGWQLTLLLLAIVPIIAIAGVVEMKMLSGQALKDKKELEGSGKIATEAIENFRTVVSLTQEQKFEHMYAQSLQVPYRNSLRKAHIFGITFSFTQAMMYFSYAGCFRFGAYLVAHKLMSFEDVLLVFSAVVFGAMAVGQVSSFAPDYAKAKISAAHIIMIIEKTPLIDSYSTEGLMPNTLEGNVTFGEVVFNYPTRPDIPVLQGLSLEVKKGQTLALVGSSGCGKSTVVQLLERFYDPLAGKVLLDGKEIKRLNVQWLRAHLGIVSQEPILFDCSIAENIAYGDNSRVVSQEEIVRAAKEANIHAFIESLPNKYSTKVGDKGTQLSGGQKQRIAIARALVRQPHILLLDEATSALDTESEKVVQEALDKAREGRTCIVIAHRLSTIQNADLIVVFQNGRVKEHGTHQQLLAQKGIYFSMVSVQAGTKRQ
In short: (§2)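 Passive permeability expressed as Papp in 10^-6 cm/s.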

[3] = molecular target: T2, MDR1 (ABCB1, P-glycoprotein); test: Permeability of the compound assessed as MDR1-mediated directional transport ratio by cell based assay; details: not told
In short: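 MDR1 directional transport ratio, calculated as (B to A)/(A to B). Average of three experiments.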

Rattus norvegicus [4] = test: Ex vivo receptor occupancy in ip dosed rat brain dorsal endopiriform nucleus assessed inhibition of [125I]NPS binding after 30 mins; type: functional, organism-based
In short: (§3)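 Compound given 30 mg/kg ip in 25% HPB cyclodextrin. Brain taken 30 min after dosing (n = 4 rats, 2–3 sections/rat). Tissue sections incubated with 0.5 nM 125I-hNPS for 30 min, with 2 µM unlabeled hNPS defining nonspecific binding. Mean percent occupancy in AON, DEN or SC relative to vehicle was plotted against plasma compound concentration, with IC50 from nonlinear regression.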

Rattus norvegicus [5] = test: Ex vivo receptor occupancy of NPS receptor in rat brain superior coliculus at 30 mg/kg, ip after 30 mins; type: functional, organism-based; design: dose 30 mg/kg; in short: as §3
Rattus norvegicus [6] = test: Ex vivo receptor occupancy of NPS receptor in rat brain anterior olfactory nucleus at 30 mg/kg, ip after 30 mins; type: functional, organism-based; design: dose 30 mg/kg; in short: as §3
Rattus norvegicus [7] = test: Ex vivo receptor occupancy of NPS receptor in rat brain dorsal endopiriform nucleus at 30 mg/kg, ip after 30 mins; type: functional, organism-based; design: dose 30 mg/kg; in short: as §3
Rattus norvegicus [8] = test: Ex vivo receptor occupancy in ip dosed rat brain superior coliculus assessed inhibition of [125I]NPS binding after 30 mins; type: functional, organism-based; in short: as §3
Rattus norvegicus [9] = test: Ex vivo receptor occupancy in ip dosed rat brain anterior olfactory nucleus assessed inhibition of [125I]NPS binding after 30 mins; type: functional, organism-based; in short: as §3
[10] = Drug level in rat plasma at 30 mg/kg, ip after 0.5 hrs; type: ADME, organism-based; design: dose 30 mg/kg, route intraperitoneal; details: read-out: Drug uptake
In short: (§4)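 Rats dosed 30 mg/kg ip. Plasma, brain and CSF levels measured at 0.5 h and 2.0 h and reported in nM.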

[11] = molecular target: ATP-dependent translocase ABCB1 (Homo sapiens, UniProt P08183); test: as §1; in short: as §2
Chain of ATP-dependent translocase ABCB1 (P08183 whole entry): as above

[12] = Drug level in rat cerebrospinal fluid at 30 mg/kg, ip after 2 hrs; type: ADME, organism-based; design: dose 30 mg/kg, route intraperitoneal; details: read-out: Drug uptake; in short: as §4
[13] = Drug level in rat cerebrospinal fluid at 30 mg/kg, ip after 0.5 hrs; type: ADME, organism-based; design: dose 30 mg/kg, route intraperitoneal; details: read-out: Drug uptake; in short: as §4
[14] = Drug level in rat plasma at 30 mg/kg, ip after 2 hrs; type: ADME, organism-based; design: dose 30 mg/kg, route intraperitoneal; details: read-out: Drug uptake; in short: as §4
Neuropeptide S receptor [15] = molecular target: T3, Neuropeptide S receptor (Rattus norvegicus, UniProt P0C0L6); test: Displacement of [3H]quinolinone from rat NPS receptor
T3 sequence (P0C0L6 whole entry): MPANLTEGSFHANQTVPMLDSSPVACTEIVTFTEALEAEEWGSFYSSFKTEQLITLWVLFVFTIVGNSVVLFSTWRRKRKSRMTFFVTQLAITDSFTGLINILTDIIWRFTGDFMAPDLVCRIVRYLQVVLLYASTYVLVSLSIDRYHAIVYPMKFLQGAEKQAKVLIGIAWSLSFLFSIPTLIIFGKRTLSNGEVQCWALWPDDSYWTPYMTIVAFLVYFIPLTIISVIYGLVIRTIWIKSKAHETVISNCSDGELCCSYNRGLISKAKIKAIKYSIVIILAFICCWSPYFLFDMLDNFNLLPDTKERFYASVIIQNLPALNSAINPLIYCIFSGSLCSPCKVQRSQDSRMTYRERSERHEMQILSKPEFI

[16] = Drug level in rat brain at 30 mg/kg, ip after 2 hrs; type: ADME, organism-based; design: dose 30 mg/kg, route intraperitoneal; details: read-out: Drug uptake; in short: as §4
[17] = Drug level in rat brain at 30 mg/kg, ip after 0.5 hrs; type: ADME, organism-based; design: dose 30 mg/kg, route intraperitoneal; details: read-out: Drug uptake; in short: as §4
Plasma = test: Protein binding in human plasma; type: ADME, cell-free
Neuropeptide S receptor [18] = molecular target: T3, Neuropeptide S receptor; test: Displacement of [125I]NPS from NPS receptor in rat brain superior coliculus after 30 mins; type: tissue-based
In short: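 Rat brain sections from vehicle-treated animals (25% HPB cyclodextrin/75% sterile water, ip), preincubated in vitro with titrated compound. Nonspecific binding from co-incubation with 2 µM unlabeled hNPS. 2–3 sections per concentration. Mean ± SEM.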

[19] = Protein binding in human plasma; details: read-out: PPB (converted)

SMILES	IC50 (Neuropeptide S receptor [1])	Papp [2]	efflux ratio [3]	other results
Cn1c(=O)c(CN(C(=O)C2CCCCC2)C2(CCN3CCOCC3)CCCCC2)cc2ccccc21	398 nM			
Cn1c(=O)c(CN(C(=O)C2CCCCC2)C(C)(C)CCN2CCOCC2)cc2ccccc21	144 nM	23 ×10⁻⁶ cm/s	2	
CCC(C)(CCN1CCOCC1)N(Cc1cc2ccccc2n(C)c1=O)C(=O)C1CCCCC1 (single isomer, unassigned; enantiomer 2)	785 nM			
CCC(C)(CCN1CCOCC1)N(Cc1cc2ccccc2n(C)c1=O)C(=O)C1CCCCC1 (racemic)	23 nM	18 ×10⁻⁶ cm/s		
CC(CCN1CCCC1)N(Cc1cc2ccccc2n(C)c1=O)C(=O)C1CCCCC1 (configuration not stated)	1580 nM			
Cn1c(=O)c(CN(C(=O)C2CCCCC2)C(C)(C)CCN2CCCCC2)cc2ccccc21	31 nM	25 ×10⁻⁶ cm/s	36	
CCC(C)(CCN1CCC(F)CC1)N(Cc1cc2ccccc2n(C)c1=O)C(=O)C1CCCCC1 (racemic)	14 nM	33 ×10⁻⁶ cm/s	2.6	
CCC(C)(CCN1CCOCC1)N(Cc1cc2ccccc2n(C)c1=O)C(=O)C1CCCCC1 (single isomer, unassigned; enantiomer 1) [listing 1 of 2 here]				Activity (Rattus norvegicus [4]): Dose-dependent effect; Activity (Rattus norvegicus [5]): Active; Activity (Rattus norvegicus [6]): Active; Activity (Rattus norvegicus [7]): Active; Activity (Rattus norvegicus [8]): Dose-dependent effect; Activity (Rattus norvegicus [9]): Dose-dependent effect
CN1CCN(C2(CN(Cc3cc4ccccc4n(C)c3=O)C(=O)C3CCCCC3)CCCCC2)CC1	18 nM		10.6	
CCC(C)(CCN1CCOCC1)N(Cc1cc2ccccc2n(C)c1=O)C(=O)C1CCCCC1 (single isomer, unassigned; enantiomer 1) [listing 2 of 2 here]	10 nM			concentration at 0.5 h [10]: 4.34 µM; permeability [11]: 36 ×10⁻⁶ cm/s; concentration at 2 h [12]: 45 nM; concentration at 0.5 h [13]: 101 nM; IC50 (Rattus norvegicus [4]; 0.5 h): 380 nM; concentration at 2 h [14]: 2300 nM; IC50 (Rattus norvegicus [8]; 0.5 h): 130 nM; EC50 (Neuropeptide S receptor [15]): 1.3 nM; concentration at 2 h [16]: 665 nM; IC50 (Rattus norvegicus [9]; 0.5 h): 570 nM; concentration at 0.5 h [17]: 1690 nM; PPB (Plasma): 82%; IC50 (Neuropeptide S receptor [18]): 1.44 nM
Cn1c(=O)c(CN(C(=O)C2CCCCC2)C(C)(C)CCN2CCCC2)cc2ccccc21	326 nM			
CCC(C)(CCN1CCC(F)(F)CC1)N(Cc1cc2ccccc2n(C)c1=O)C(=O)C1CCCCC1 (racemic)	22 nM	25 ×10⁻⁶ cm/s	1.1	fraction unbound [19]: 0.03
CCC(C)(CCN1CCCCC1)N(Cc1cc2ccccc2n(C)c1=O)C(=O)C1CCCCC1 (racemic)	7 nM	28 ×10⁻⁶ cm/s	43	fraction unbound [19]: 0.11
CCC(CC)(CCN1CCOCC1)N(Cc1cc2ccccc2n(C)c1=O)C(=O)C1CCCCC1	103 nM			
CC(CCN1CCOCC1)N(Cc1cc2ccccc2n(C)c1=O)C(=O)C1CCCCC1 (configuration not stated)	725 nM			
